Measured values from ChEMBL document CHEMBL3596101, “The Mechanism of Ca(2+) Movement in the Involvement of Baicalein-Induced Cytotoxicity in ZR-75-1 Human Breast Cancer Cells” (J Nat Prod, 2015).
Activity calls are given as the source filed them. No cut-off for these calls is given here.

Experiments:
ZR-75-1 [1] = assay: Induction of reactive oxygen species production in human ZR-75-1 cells at 40 uM after 24 hrs by DCFH-DA probe-based flow cytometric analysis (reference value: 3.623%); format: functional
In short: (§1)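 ZR-75-1 cells treated with 20–40 μM compound for 24 h, with 5 μM BAPTA-AM added first where indicated. Cells suspended at 1 × 10^6/mL, loaded with 10 μM DCFH-DA for 30 min at 37 °C. DCF read by flow cytometry (488 nm excitation, 530/30 nm filter, 10000 cells). % H2O2-positive (M1) after subtracting the baseline without probe. Three experiments.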

ZR-75-1 [2] = assay: Induction of reactive oxygen species production in human ZR-75-1 cells after 24 hrs by DCFH-DA probe-based flow cytometric analysis; format: functional, cell-based; in short: as §1
ZR-75-1 [3] = assay: Induction of apoptosis in human ZR-75-1 cells at 20 to 40 uM preincubated for 24 hrs followed by antioxidant N-Acetylcysteine addition by annexin V-FITC/propidium iodide staining-based flow cytometric analysis; format: functional, cell-based
In short: (§2)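 ZR-75-1 cells exposed to 20–40 μM compound for 24 h, with 5 μM BAPTA-AM or NAC added first where indicated. Cells stained with Alexa Fluor 488 annexin V/PI for 15 min, at least 20000 cells analysed by flow cytometry (488 nm excitation, 530/575 nm filters). Early = annexin V+/PI−, late = annexin V+/PI+. Three independent biological replicates.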

ZR-75-1 [4] = assay: Induction of apoptosis in human ZR-75-1 cells assessed as activation of caspase-9 at 20 to 40 uM preincubated for 24 hrs followed by Ca2+ chelator BAPTA-AM addition by Western immunoblot analysis; format: functional, cell-based
In short: (§3)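 Confluent ZR-75-1 cells (3 × 10^6/dish) treated with 20, 30 or 40 μM compound for 24 h. Where used, 5 μM BAPTA-AM or 5 μM NAC was added before the compound. About 50 μg lysate protein run on 10% SDS-PAGE, transferred to PVDF, probed for cleaved caspase-9/-3 and β-actin, chemiluminescence. Densitometry normalized to β-actin. Three experiments.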

ZR-75-1 [5] = assay: Increase in intracellular Ca2+ level in human ZR-75-1 cells at 40 uM measured every 150 secs by fura-2-AM dye-based spectrofluorophotometric analysis in presence of Ca2+ containing medium with store-operated Ca2+ channel blocker 2-APB; format: functional, cell-based
In short: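 In Ca2+-containing medium (2 mM CaCl2), 2-APB (30 μM) or GF109203X (2 μM) was added 1 min before 40 μM compound to fura-2-loaded ZR-75-1 cells at 25 °C. Response = net area under curve over a 150 s interval, as % of compound alone. Mean ± SEM, n=3.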

ZR-75-1 [6] = assay: Induction of apoptosis in human ZR-75-1 cells assessed as early apoptotic cells at 30 uM after 24 hrs by annexin V-FITC/propidium iodide staining-based flow cytometric analysis (reference value: 6.84%); format: functional; in short: as §2
ZR-75-1 [7] = assay: Increase in intracellular Ca2+ level in human ZR-75-1 cells at 40 uM treated for 90 secs post PLC inhibitor U73122 and ATP addition by fura-2-AM dye-based spectrofluorophotometric analysis in presence of Ca2+ free medium; format: functional, cell-based
In short: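 Performed in Ca2+-free medium with fura-2-loaded ZR-75-1 cells. Response expressed relative to 40 μM compound alone (100%). Three experiments.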

ZR-75-1 [8] = assay: Increase in intracellular Ca2+ level in human ZR-75-1 cells at 40 uM by fura-2-AM dye-based spectrofluorophotometric analysis in presence of Ca2+ containing medium with Ca2+ chelator BAPTA-AM; format: functional, cell-based
In short: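 Fura-2-loaded ZR-75-1 cells treated with 5 μM BAPTA-AM, then 40 μM compound in Ca2+-containing medium (2 mM CaCl2, pH 7.4). Ratio fluorescence 340/380 nm excitation, 510 nm emission, 25 °C cuvette.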

ZR-75-1 [9] = assay: Induction of apoptosis in human ZR-75-1 cells assessed as late apoptotic cells at 40 uM after 24 hrs by annexin V-FITC/propidium iodide staining-based flow cytometric analysis (reference value: 2.53%); format: functional; in short: as §2
ZR-75-1 [10] = assay: Increase in intracellular Ca2+ level in human ZR-75-1 cells treated for 25 secs by fura-2-AM dye-based spectrofluorophotometric analysis in presence of Ca2+-free medium; format: functional, cell-based
In short: (§4)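 Fura-2-loaded ZR-75-1 cells (0.5 million per 1 mL, stirred, 25 °C) in Ca2+-containing or Ca2+-free medium. Compound added at 25 s. 340/380 nm excitation, 510 nm emission at 1 s intervals, calibrated to nM. Concentration-response from baseline-subtracted area under curve (25–250 s) as % of 50 μM response in Ca2+ medium. EC50 from Hill fit. Three experiments.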

ZR-75-1 [11] = assay: Change in endoplasmic reticulum Ca2+ pump inhibitor thapsigargin-induced intracellular Ca2+ increase in human ZR-75-1 cells at 40 uM pretreated with thapsigargin followed by compound addition in presence of Ca2+ free medium; format: functional, cell-based
In short: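 ZR-75-1 cells loaded with 2 μM fura-2-AM for 30 min at 25 °C, then suspended in Ca2+-free medium (pH 7.4; 0.3 mM EGTA, 3 mM MgCl2). Stirred cuvette at 25 °C. Thapsigargin (1 μM) or BHQ (50 μM) given before or after 40 μM compound. Excitation 340/380 nm, emission 510 nm, read at 1 s intervals. [Ca2+]i calibrated with Triton X-100/CaCl2 then EGTA.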

ZR-75-1 [12] = assay: Induction of apoptosis in human ZR-75-1 cells at 20 to 40 uM after 24 hrs by annexin V-FITC/propidium iodide staining-based flow cytometric analysis in presence of Ca2+ chelator BAPTA-AM; format: functional, cell-based; in short: as §2
ZR-75-1 [13] = assay: Induction of apoptosis in human ZR-75-1 cells assessed as late apoptotic cells at 30 uM after 24 hrs by annexin V-FITC/propidium iodide staining-based flow cytometric analysis (reference value: 2.53%); format: functional; in short: as §2
ZR-75-1 [14] = assay: Induction of luminal endoplasmic reticulum Ca2+ increases in human ZR-75-1 cells assessed as ratio of Ca2+ level at 40 uM by Mag-fura-2 dye-based fluorescence assay (reference value: 0.67 +/- 0.02); format: functional
In short: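 ZR-75-1 cells loaded with 2 μM Mag-fura-2-AM for 45 min at 37 °C, permeabilized 2 min with […] digitonin in high-K+ intracellular buffer (pH 7.2). Perfused with 0.2 mM Mg-ATP, free Ca2+ clamped at 170 nM. Ratio calibrated with ionomycin plus Ca2+ or EGTA, Kd 53 μM. Control versus 40 μM compound.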

ZR-75-1 [15] = assay: Induction of reactive oxygen species production in human ZR-75-1 cells at 20 uM after 24 hrs by DCFH-DA probe-based flow cytometric analysis (reference value: 3.623%); format: functional; in short: as §1
ZR-75-1 [16] = assay: Increase in intracellular Ca2+ level in human ZR-75-1 cells at 40 uM measured every 150 secs by fura-2-AM dye-based spectrofluorophotometric analysis in presence of Ca2+ free medium with PKC inhibitor GF109203X; format: functional, cell-based
In short: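 In Ca2+-free medium, GF109203X (2 μM) was added 1 min before 40 μM compound to fura-2-loaded ZR-75-1 cells in a 25 °C cuvette. Response = net area under curve as % of compound alone. Three experiments.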

ZR-75-1 [17] = assay: Induction of apoptosis in human ZR-75-1 cells assessed as activation of caspase-3 at 20 to 40 uM preincubated for 24 hrs followed by antioxidant N-Acetylcysteine addition by Western immunoblot analysis; format: functional, cell-based; in short: as §3
ZR-75-1 [18] = assay: Increase in intracellular Ca2+ level in human ZR-75-1 cells treated for 25 secs by fura-2-AM dye-based spectrofluorophotometric analysis in presence of Ca2+ containing medium; format: functional, cell-based; in short: as §4
ZR-75-1 [19] = assay: Induction of apoptosis in human ZR-75-1 cells assessed as activation of caspase-3 at 20 to 40 uM preincubated for 24 hrs followed by Ca2+ chelator BAPTA-AM addition by Western immunoblot analysis; format: functional, cell-based; in short: as §3
ZR-75-1 [20] = assay: Induction of apoptosis in human ZR-75-1 cells assessed as early apoptotic cells at 40 uM after 24 hrs by annexin V-FITC/propidium iodide staining-based flow cytometric analysis (reference value: 6.84%); format: functional; in short: as §2

O=c1cc(-c2ccccc2)oc2cc(O)c(O)c(O)c12 [BAICALEIN]
Activity (ZR-75-1 [1]): 43.227%
Activity (ZR-75-1 [2]): Dose-dependent effect
Activity (ZR-75-1 [3]): inactive
Activity (ZR-75-1 [4]): inactive
Activity (ZR-75-1 [5]): inactive
Activity (ZR-75-1 [6]): 50.72%
Activity (ZR-75-1 [7]): inactive
Activity (ZR-75-1 [8]): inactive
Activity (ZR-75-1 [9]): 6.32%
EC50 (ZR-75-1 [10]): 35 µM
Activity (ZR-75-1 [11]): inactive
Activity (ZR-75-1 [12]): inactive
Activity (ZR-75-1 [13]): 1.96%
Ratio (ZR-75-1 [14]): 0.875
Activity (ZR-75-1 [15]): 22.707%
Activity (ZR-75-1 [16]): inactive
Activity (ZR-75-1 [17]): inactive
Activity (ZR-75-1 [18]): Dose-dependent effect
EC50 (ZR-75-1 [18]): 25 µM
Activity (ZR-75-1 [19]): inactive
Activity (ZR-75-1 [20]): 55.96%
